# “And” between values parts separate entries of the source, which are not always exact repeats. Equal values may be shown once.
# System: HEK-293T
# Test: Multiplex assay against HEK293T
# Assay type: toxicity, cell-based
# Settings: human
# In short: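 Live cells were stained at seeding with Hoechst33342, BioTracker Green Microtubule Cytoskeleton Dye, MitoTracker Red and Annexin V Alexa Fluor 680, then imaged on a CQ1 microscope at 37°C and 5% CO2 after compound addition. CellPathfinder machine-learning gating split cells into Hoechst high-intensity objects or normal cells. Normal cells were split into healthy, pyknosed or fragmented nuclei, and pyknosed cells into mitotic or apoptotic. Tubulin, mitochondrial-mass and membrane-permeability phenotypes are per cents of healthy-nucleus cells.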
# [1] = 12 h, 1 µM, compound concentration 1 uM
# [2] = 12 h, 10 µM, compound concentration 10 uM
# [3] = 24 h, 1 µM, compound concentration 1 uM
# [4] = 24 h, 10 µM, compound concentration 10 uM
# [5] = 48 h, 1 µM, compound concentration 1 uM
# [6] = 48 h, 10 µM, compound concentration 10 uM
smiles,measurement,setting,value
CC/C(=C(\c1ccc(O)cc1)c1ccc(OCCN(C)C)cc1)c1ccccc1 [AFIMOXIFENE],Population Apoptotic (%),[1],6.54% and 11.93%
same,Population Fragmented Nuclei (%),[1],0.55% and 3.45%
same,Population Healthy Nuclei (%),[1],57.18% and 21.38%
same,Population Hoechst High Intensity Objects (%),[1],0.28% and 0%
same,Population Membrane Permeable-Phenotype (%),[1],0.48% and 0%
same,Population Mitochondria Different-Phenotype (%),[1],43.96% and 29.03%
same,Population Mitotic Cells (%),[1],93.46% and 88.07%
same,Population Normal (%),[1],99.72% and 100%
same,Population Pyknosed Nuclei (%),[1],42.27% and 75.17%
same,Total Cell Count,[1],363 and 145
same,Population Apoptotic (%),[2],25.32% and 29.82%
same,Population Fragmented Nuclei (%),[2],2.69% and 7.52%
same,Population Hoechst High Intensity Objects (%),[2],0%
same,Population Mitochondria Different-Phenotype (%),[2],25.19% and 44.44%
same,Population Mitotic Cells (%),[2],74.68% and 70.18%
same,Population Normal (%),[2],100%
same,Population Pyknosed Nuclei (%),[2],53.2% and 85.71%
same,Population Tubulin-Different-Phenotype (%),[2],8.4% and 22.22%
same,Total Cell Count,[2],297 and 133
same,Population Apoptotic (%),[3],8.84% and 19.33%
same,Population Fragmented Nuclei (%),[3],1.87% and 0.54%
same,Population Healthy Nuclei (%),[3],75.2% and 35.48%
same,Population Hoechst High Intensity Objects (%),[3],0%
same,Population Membrane Permeable-Phenotype (%),[3],1.45% and 3.03%
same,Population Mitochondria Different-Phenotype (%),[3],15.56% and 16.67%
same,Population Mitotic Cells (%),[3],91.16% and 80.67%
same,Population Normal (%),[3],100%
same,Population Pyknosed Nuclei (%),[3],22.93% and 63.98%
same,Population Tubulin-Different-Phenotype (%),[3],15.56% and 13.64%
same,Population Apoptotic (%),[4],49.01% and 63.64%
same,Population Fragmented Nuclei (%),[4],2.59% and 6.2%
same,Population Hoechst High Intensity Objects (%),[4],0%
same,Population Membrane Permeable-Phenotype (%),[4],0.44% and 4.55%
same,Population Mitochondria Different-Phenotype (%),[4],40.44% and 36.36%
same,Population Mitotic Cells (%),[4],50.99% and 36.36%
same,Population Normal (%),[4],100%
same,Population Pyknosed Nuclei (%),[4],39.12% and 76.74%
same,Population Tubulin-Different-Phenotype (%),[4],28.44% and 27.27%
same,Total Cell Count,[4],386 and 129
same,Population Apoptotic (%),[5],7.69% and 13.19%
same,Population Fragmented Nuclei (%),[5],1.84% and 1.61%
same,Population Healthy Nuclei (%),[5],85.71% and 61.85%
same,Population Hoechst High Intensity Objects (%),[5],0% and 0.8%
same,Population Membrane Permeable-Phenotype (%),[5],6.52% and 3.25%
same,Population Mitochondria Different-Phenotype (%),[5],18.34% and 27.92%
same,Population Mitotic Cells (%),[5],92.31% and 86.81%
same,Population Normal (%),[5],100% and 99.2%
same,Population Pyknosed Nuclei (%),[5],12.45% and 36.55%
same,Population Apoptotic (%),[6],39.87% and 62.5%
same,Population Fragmented Nuclei (%),[6],2.24% and 6.98%
same,Population Healthy Nuclei (%),[6],66.53% and 24.81%
same,Population Hoechst High Intensity Objects (%),[6],0.2% and 0%
same,Population Membrane Permeable-Phenotype (%),[6],3.37% and 9.38%
same,Population Mitochondria Different-Phenotype (%),[6],77.3% and 65.62%
same,Population Mitotic Cells (%),[6],60.13% and 37.5%
same,Population Normal (%),[6],99.8% and 100%
same,Population Pyknosed Nuclei (%),[6],31.22% and 68.22%

# — ChEMBL document CHEMBL5724801, “EUbOPEN Chemogenomics Library - Multiplex” (2024)
